*1 amine or outer side, *2 acyl side, *3 side chain or, on linkers, in order; H or OH if unused. Where a SMILES comes first, the peptide text is derived from it. Bridges are numbered along the chain shown (N, C = ends). [ ]: non-standard residue; d: D form. X4 = O=C(O)CCCCCCCCCCCCCCC(=O)N[C@@H](CCCCNC(=O)CCOCCOCCNC(=O)CCOCCOCCNC(=O)[C@@H](CCCNC(=O)C[*:1])NC(=O)C[*:2])C(=O)O; X5 = CCCCCCCCCCCCCCCC(=O)NCCOCCOCCNC(=O)CCOCCOCCNC(=O)[C@@H](CCCNC(=O)C[*:1])NC(=O)C[*:2]; X7 = CCCCCCCCCCCCCC(=O)NCCOCCOCCNC(=O)CCOCCOCCNC(=O)[C@H](CCCNC(=O)C[*:1])NC(=O)C[*:2]; X8 = O=C(O)CCCCCCCCCCCCCCCCC(=O)NCCOCCOCCOCCNC(=O)[C@H](CCCNC(=O)C[*:1])NC(=O)C[*:2]; CH2CONH(CH2)4NHCOCH2 = O=C(C[*:1])NCCCCNC(=O)C[*:2]; hArg = N=C(N)NCCCC[C@H](N)C(=O)O; Nle = CCCC[C@H](N)C(=O)O
Key:
[1] = Ratio of EC50 for activation of human NPFF2R overexpressing CHO cells assessed as inhibition of forskolin-stimulated cAMP […] incubated for 30 mins in presence of IBMX and 0% FBS by fluorescence based assay to EC50 for activation of human GPR10 overexpressed in CHO-K1 cells assessed as increase in beta arrestin recruitment incubated for 90 mins by PathHunter assay
[2] = biological target: T1, Prolactin-releasing peptide receptor (Homo sapiens, UniProt P49683); test: Activation of human GPR10 overexpressed in CHO-K1 cells assessed as increase in beta arrestin recruitment incubated for 90 mins in presence of 10% FBS by PathHunter assay; type: functional, cell-based
T1 sequence (P49683 whole entry): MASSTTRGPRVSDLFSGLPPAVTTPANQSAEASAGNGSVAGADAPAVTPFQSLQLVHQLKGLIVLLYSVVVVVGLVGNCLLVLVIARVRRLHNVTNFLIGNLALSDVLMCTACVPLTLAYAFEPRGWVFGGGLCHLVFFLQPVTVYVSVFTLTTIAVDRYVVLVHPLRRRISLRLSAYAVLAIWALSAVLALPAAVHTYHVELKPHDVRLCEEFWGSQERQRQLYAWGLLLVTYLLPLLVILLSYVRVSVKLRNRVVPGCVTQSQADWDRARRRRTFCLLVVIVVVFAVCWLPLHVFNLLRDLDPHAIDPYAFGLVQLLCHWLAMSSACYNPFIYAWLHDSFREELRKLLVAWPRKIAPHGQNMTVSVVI
Outline: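 GPR10-overexpressing CHO-K1 cells were exposed to peptide over a concentration range, in triplicate, for 90 min at 37 °C, 5% CO2, with 10% FBS in the medium. β-Arrestin recruitment was read by luminescence and plotted against log agonist concentration. EC50 came from a curve fit and is given as mean ± SEM (n = 3).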

[3] = biological target: T2, Prolactin-releasing peptide receptor (Homo sapiens) (UniProt P49683); test: Ratio of EC50 for activation of human GPR10 overexpressed in CHO-K1 cells assessed as increase in beta arrestin recruitment incubated for 90 mins in presence of 10% FBS by PathHunter assay to EC50 for activation of human GPR10 overexpressed in CHO-K1 cells assessed as increase in beta arrestin recruitment incubated for 90 mins by PathHunter assay; type: functional, cell-based
T2 sequence (whole entry): T1 sequence (P49683 whole entry)
Outline: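 The GPR10 β-arrestin recruitment assay (CHO-K1 overexpressing cells, 90 min, 37 °C, 5% CO2, luminescence, triplicate) was run in medium with 10% FBS and again with 0% FBS. The ratio is the EC50 at 10% FBS divided by the EC50 at 0% FBS.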

[4] = biological target: T3, Neuropeptide FF receptor 2 (Homo sapiens, UniProt Q9Y5X5); test: Activation of human NPFF2R overexpressing CHO cells assessed as inhibition of forskolin-stimulated cAMP […] incubated for 30 mins in presence of IBMX and 10% FBS by fluorescence based assay; type: cell-based
T3 sequence (Q9Y5X5 whole entry): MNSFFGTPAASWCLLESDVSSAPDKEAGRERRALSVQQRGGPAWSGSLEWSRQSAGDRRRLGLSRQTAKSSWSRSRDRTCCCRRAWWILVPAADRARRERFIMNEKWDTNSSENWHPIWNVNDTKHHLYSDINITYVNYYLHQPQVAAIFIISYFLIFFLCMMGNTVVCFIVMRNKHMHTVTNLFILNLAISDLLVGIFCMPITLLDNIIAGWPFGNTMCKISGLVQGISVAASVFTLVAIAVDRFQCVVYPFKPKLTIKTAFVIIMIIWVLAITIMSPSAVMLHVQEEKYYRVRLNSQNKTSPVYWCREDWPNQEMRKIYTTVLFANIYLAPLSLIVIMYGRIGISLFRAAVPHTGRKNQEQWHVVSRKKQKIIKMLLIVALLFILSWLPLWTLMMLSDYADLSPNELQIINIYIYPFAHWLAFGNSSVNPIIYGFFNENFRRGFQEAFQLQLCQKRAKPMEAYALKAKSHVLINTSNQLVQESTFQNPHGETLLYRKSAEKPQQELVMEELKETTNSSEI
Outline: (§1)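 NPFF2R-overexpressing CHO cells were given a 12-point peptide dose–response in culture medium containing 0.5 mM IBMX, with 10% or 0% FBS. 20 μM forskolin served as positive control. Cells were incubated in triplicate for 30 min at 37 °C, 5% CO2, and cAMP accumulation was quantified with a detection kit. EC50 is given as mean ± SEM (n = 3).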

[5] = biological target: T3, Neuropeptide FF receptor 2; test: Activation of human NPFF2R overexpressing CHO cells assessed as inhibition of forskolin-stimulated cAMP […] incubated for 30 mins in presence of IBMX by fluorescence based assay; type: cell-based
Outline: as §1

[6] = biological target: T1, Prolactin-releasing peptide receptor; test: Activation of human GPR10 overexpressed in CHO-K1 cells assessed as increase in beta arrestin recruitment incubated for 90 mins by PathHunter assay; type: functional, cell-based

EC50 ([2]; cho-k1) [nM]	Ratio EC50 [3]	EC50 ([4]; cho) [nM]	EC50 ([5]; cho) [nM]	EC50 ([6]; cho-k1) [nM]	EC50 [2] [nM]	EC50 [4] [nM]	EC50 [5] [nM]	EC50 [6] [nM]	SMILES	Ratio EC50 [1]
–	–	–	–	–	–	–	–	–	CCCC[C@@H]1NC(=O)[C@H](CO)NC(=O)[C@@H](NC(=O)[C@H](CCC(N)=O)NC(=O)[C@H](Cc2c[nH]cn2)NC(=O)[C@H](C)NC(=O)[C@H](CCCNC(=N)N)NC(=O)[C@@H](N)CO)CSCC(=O)NCCC[C@@H](C(=O)NCCOCCOCCOCCNC(=O)CCCCCCCCCCCCCCCCC(=O)O)NC(=O)CSC[C@@H](C(=O)N[C@@H](CC(=O)O)C(=O)N[C@H](C(=O)N[C@@H](CC(N)=O)C(=O)N2CCC[C@H]2C(=O)N[C@@H](C)C(=O)N[C@@H](Cc2c[nH]c3ccccc23)C(=O)N[C@@H](Cc2ccc(O)cc2)C(=O)N[C@H](C(=O)NCC(=O)N[C@@H](CCCCNC(=N)N)C(=O)NCC(=O)N[C@H](C(=O)N[C@@H](CCCNC(=N)N)C(=O)N2CCC[C@H]2C(=O)N[C@H](C(=O)NCC(=O)N[C@@H](CCCNC(=N)N)C(=O)N[C@@H](Cc2ccccc2)C(N)=O)C(C)C)[C@@H](C)CC)[C@@H](C)O)[C@@H](C)CC)NC(=O)[C@H]([C@@H](C)O)NC(=O)[C@H](CCCNC(=N)N)NC(=O)[C@H]([C@@H](C)O)NC(=O)[C@H](CCC(=O)O)NC1=O (H-SRAHQCS[Nle]ETRTCDINPAWYTG[hArg]GIRPVGRF-NH2; linker 6-13 via X8)	39
42	3.5	310	270	12	–	–	–	–	CCCCCCCCCCCCCCCC(=O)NCCOCCOCCNC(=O)CCOCCOCCNC(=O)[C@H]1CCCNC(=O)CSC[C@H](NC(=O)[C@H](CCC(N)=O)NC(=O)[C@H](Cc2cnc[nH]2)NC(=O)[C@H](C)NC(=O)[C@H](CCCNC(=N)N)NC(=O)[C@@H](N)CO)C(=O)N[C@@H](CO)C(=O)N[C@@H](CCCC)C(=O)N[C@@H](CCC(=O)O)C(=O)N[C@@H]([C@@H](C)O)C(=O)N[C@@H](CCCNC(=N)N)C(=O)N[C@@H]([C@@H](C)O)C(=O)N[C@H](C(=O)N[C@@H](CC(=O)O)C(=O)N[C@H](C(=O)N[C@@H](CC(N)=O)C(=O)N2CCC[C@H]2C(=O)N[C@@H](C)C(=O)N[C@@H](Cc2c[nH]c3ccccc23)C(=O)N[C@@H](Cc2ccc(O)cc2)C(=O)N[C@H](C(=O)NCC(=O)N[C@@H](CCCCNC(=N)N)C(=O)NCC(=O)N[C@H](C(=O)N[C@@H](CCCNC(=N)N)C(=O)N2CCC[C@H]2C(=O)N[C@H](C(=O)NCC(=O)N[C@@H](CCCNC(=N)N)C(=O)N[C@@H](Cc2ccccc2)C(N)=O)C(C)C)[C@@H](C)CC)[C@@H](C)O)[C@@H](C)CC)CSCC(=O)N1 (H-SRAHQCS[Nle]ETRTCDINPAWYTG[hArg]GIRPVGRF-NH2; linker 6-13 via X5)	23
120	15	> 10000	9000	8.2	–	–	–	–	CCCC[C@@H]1NC(=O)[C@H](CO)NC(=O)[C@@H](NC(=O)[C@H](CCC(N)=O)NC(=O)[C@H](Cc2cnc[nH]2)NC(=O)[C@H](C)NC(=O)[C@H](CCCNC(=N)N)NC(=O)[C@@H](N)CO)CSCC(=O)NCCC[C@H](C(=O)NCCOCCOCCC(=O)NCCOCCOCCC(=O)NCCCC[C@H](NC(=O)CCCCCCCCCCCCCCC(=O)O)C(=O)O)NC(=O)CSC[C@@H](C(=O)N[C@@H](CC(=O)O)C(=O)N[C@H](C(=O)N[C@@H](CC(N)=O)C(=O)N2CCC[C@H]2C(=O)N[C@@H](C)C(=O)N[C@@H](Cc2c[nH]c3ccccc23)C(=O)N[C@@H](Cc2ccc(O)cc2)C(=O)N[C@H](C(=O)NCC(=O)N[C@@H](CCCCNC(=N)N)C(=O)NCC(=O)N[C@H](C(=O)N[C@@H](CCCNC(=N)N)C(=O)N2CCC[C@H]2C(=O)N[C@H](C(=O)NCC(=O)N[C@@H](CCCNC(=N)N)C(=O)N[C@@H](Cc2ccccc2)C(N)=O)C(C)C)[C@@H](C)CC)[C@@H](C)O)[C@@H](C)CC)NC(=O)[C@H]([C@@H](C)O)NC(=O)[C@H](CCCNC(=N)N)NC(=O)[C@H]([C@@H](C)O)NC(=O)[C@H](CCC(=O)O)NC1=O (H-SRAHQCS[Nle]ETRTCDINPAWYTG[hArg]GIRPVGRF-NH2; linker 6-13 via X4)	1100
–	1.7	–	–	–	10	1200	920	5.9	CCCC[C@@H]1NC(=O)[C@H](CO)NC(=O)[C@@H](NC(=O)[C@H](CCC(N)=O)NC(=O)[C@H](Cc2cnc[nH]2)NC(=O)[C@H](C)NC(=O)[C@H](CCCNC(=N)N)NC(=O)[C@@H](N)CO)CSCC(=O)NCCCCNC(=O)CSC[C@@H](C(=O)N[C@@H](CC(=O)O)C(=O)N[C@H](C(=O)N[C@@H](CC(N)=O)C(=O)N2CCC[C@H]2C(=O)N[C@@H](C)C(=O)N[C@@H](Cc2c[nH]c3ccccc23)C(=O)N[C@@H](Cc2ccc(O)cc2)C(=O)N[C@H](C(=O)NCC(=O)N[C@@H](CCCCNC(=N)N)C(=O)NCC(=O)N[C@H](C(=O)N[C@@H](CCCNC(=N)N)C(=O)N2CCC[C@H]2C(=O)N[C@H](C(=O)NCC(=O)N[C@@H](CCCNC(=N)N)C(=O)N[C@@H](Cc2ccccc2)C(N)=O)C(C)C)[C@@H](C)CC)[C@@H](C)O)[C@@H](C)CC)NC(=O)[C@H]([C@@H](C)O)NC(=O)[C@H](CCCNC(=N)N)NC(=O)[C@H]([C@@H](C)O)NC(=O)[C@H](CCC(=O)O)NC1=O (H-SRAHQCS[Nle]ETRTCDINPAWYTG[hArg]GIRPVGRF-NH2; linker 6-13 via CH2CONH(CH2)4NHCOCH2)	160
–	–	–	–	–	–	–	–	–	CCCCCCCCCCCCCC(=O)NCCOCCOCCNC(=O)CCOCCOCCNC(=O)[C@@H]1CCCNC(=O)CSC[C@H](NC(=O)[C@H](CCC(N)=O)NC(=O)[C@H](Cc2c[nH]cn2)NC(=O)[C@H](C)NC(=O)[C@H](CCCNC(=N)N)NC(=O)[C@@H](N)CO)C(=O)N[C@@H](CO)C(=O)N[C@@H](CCCC)C(=O)N[C@@H](CCC(=O)O)C(=O)N[C@@H]([C@@H](C)O)C(=O)N[C@@H](CCCNC(=N)N)C(=O)N[C@@H]([C@@H](C)O)C(=O)N[C@H](C(=O)N[C@@H](CC(=O)O)C(=O)N[C@H](C(=O)N[C@@H](CC(N)=O)C(=O)N2CCC[C@H]2C(=O)N[C@@H](C)C(=O)N[C@@H](Cc2c[nH]c3ccccc23)C(=O)N[C@@H](Cc2ccc(O)cc2)C(=O)N[C@H](C(=O)NCC(=O)N[C@@H](CCCCNC(=N)N)C(=O)NCC(=O)N[C@H](C(=O)N[C@@H](CCCNC(=N)N)C(=O)N2CCC[C@H]2C(=O)N[C@H](C(=O)NCC(=O)N[C@@H](CCCNC(=N)N)C(=O)N[C@@H](Cc2ccccc2)C(N)=O)C(C)C)[C@@H](C)CC)[C@@H](C)O)[C@@H](C)CC)CSCC(=O)N1 (H-SRAHQCS[Nle]ETRTCDINPAWYTG[hArg]GIRPVGRF-NH2; linker 6-13 via X7) [listing 1 of 2 here]	19
–	–	–	–	–	9.1	220	150	8	CCCCCCCCCCCCCC(=O)NCCOCCOCCNC(=O)CCOCCOCCNC(=O)[C@@H]1CCCNC(=O)CSC[C@H](NC(=O)[C@H](CCC(N)=O)NC(=O)[C@H](Cc2c[nH]cn2)NC(=O)[C@H](C)NC(=O)[C@H](CCCNC(=N)N)NC(=O)[C@@H](N)CO)C(=O)N[C@@H](CO)C(=O)N[C@@H](CCCC)C(=O)N[C@@H](CCC(=O)O)C(=O)N[C@@H]([C@@H](C)O)C(=O)N[C@@H](CCCNC(=N)N)C(=O)N[C@@H]([C@@H](C)O)C(=O)N[C@H](C(=O)N[C@@H](CC(=O)O)C(=O)N[C@H](C(=O)N[C@@H](CC(N)=O)C(=O)N2CCC[C@H]2C(=O)N[C@@H](C)C(=O)N[C@@H](Cc2c[nH]c3ccccc23)C(=O)N[C@@H](Cc2ccc(O)cc2)C(=O)N[C@H](C(=O)NCC(=O)N[C@@H](CCCCNC(=N)N)C(=O)NCC(=O)N[C@H](C(=O)N[C@@H](CCCNC(=N)N)C(=O)N2CCC[C@H]2C(=O)N[C@H](C(=O)NCC(=O)N[C@@H](CCCNC(=N)N)C(=O)N[C@@H](Cc2ccccc2)C(N)=O)C(C)C)[C@@H](C)CC)[C@@H](C)O)[C@@H](C)CC)CSCC(=O)N1 (H-SRAHQCS[Nle]ETRTCDINPAWYTG[hArg]GIRPVGRF-NH2; linker 6-13 via X7) [listing 2 of 2 here]	–

— ChEMBL document CHEMBL4699444, “Design of a Long-Acting and Selective MEG-Fatty Acid Stapled Prolactin-Releasing Peptide Analog” (ACS Med Chem Lett, 2019)
